Experimental findings from PubChem BioAssay are described below.

SMILES strings stand for the structures. The list shows a part of the results. Records with an inconclusive call do not appear. Values without a mark were called inactive. Calls of active or inactive are those of the source.

The target in experiment [1] is Solute carrier family 12 member 5 (Homo sapiens) (UniProt Q9H2X9). The experiment in a line: retest of KCC2 transport modulators without sodium – cell-based, HEK293 KCC2, thallium flux, secondary assay, confirmation (AID 1713;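 active means thallium flux slope above the same plate's solvent-only control mean plus 3 SD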). Particulars: FluoZin2 fluorescence, at 10 µM, active compounds read high. An outline of the steps: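 System: HEK cells expressing human KCC2 cotransporter; Buffer or medium: Na-free NMDG-Cl buffer; Also added: thallium sulfate stimulus buffer at pH 7.3; Dosing: 10 µM single dose, 0.1% DMSO; Timing: 48 min dye loading; Measured by: kinetic FluoZin2 fluorescence at 1 Hz, ex 480/em 540 nm; Read-out: baseline-normalized fluorescence slope, 10–20 s post-Tl+.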

Another experiment can be described thus: PubChem AID 1714.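 Further: raw slope of fluorescence over initial fluorescence between 10 and 20 s after thallium.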 The note with it: HEK293-KCC2 + bumetanide/ouabain, thallium flux FluoZin2; at 10 µM; active compounds read high. An outline of the steps:
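Assay system: HEK cells expressing the K-Cl cotransporter KCC2; buffer or medium: HBSS-HEPES plus ouabain 0.2 mM, bumetanide 2 mM; reagent: thallium stimulus; compound dosing: 10 µM single dose; timing: 48 min dye loading; signal: FluoZin2-AM (0.5 µM) fluorescence, 480 nm ex/540 nm em, 1 Hz kinetic imaging; replication: duplicates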

For experiment [2], the target named is Solute carrier family 12 member 5 (Homo sapiens) (UniProt Q9H2X9). The experiment in a line: retest of KCC2 transport modulation, ouabain-free – cell-based, HEK293 KCC2, thallium flux, FluoZin2, secondary assay 2, confirmation (AID 1715).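 Further: raw slope with 0.1% DMSO as baseline and bumetanide as block control.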 Particulars: HEK293-KCC2, thallium flux FluoZin2 fluorescence; at 10 µM; actives lie on both sides; F/F0 rise rate, 10–20 s post-thallium.

Experiment [3] is described as follows: compound effects on native HEK Tl+ uptake – HEK cells, counterscreen 1, counter-screen for KCC2 modulator project, confirmation (AID 1716;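 active means thallium flux rate significantly above the same plate's solvent-only control wells, beyond their mean plus 3 SD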). The note with it: HEK293 parental cells, thallium flux FluoZin2, ouabain; at 10 µM; baseline-ratio fluorescence slope, 10–20 s after thallium. A general note: The purpose of a counterscreen is to sort out artefacts and off-target activity.

Experiment [4] concerns the target Solute carrier family 12 member 5 (Homo sapiens) (UniProt Q9H2X9). Put plainly: modulation of KCC2 thallium flux in HEK cells – cell-based, ouabain, retest, confirmation (AID 1717;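 active means thallium flux slope beyond 3 SD from same-plate DMSO control mean in most replicates, usually higher, sometimes lower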;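 further: slope of initial-normalized fluorescence between seconds 10 and 20 after thallium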). The note with it: HEK293-KCC2, thallium flux FluoZin2 fluorescence, at 10 µM, bidirectional: low = inhibitor, high = activator.
Experiment [5] in a line: native HEK Tl+ uptake effects, second counter-screen – HEK cells, counterscreen 2, counter-screen for KCC2 modulator project, confirmation (AID 1718;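 active means thallium flux slope above the same plate's solvent-control mean plus 3 SD in both duplicate wells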;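 further: run without ouabain in cells lacking the KCC2 cotransporter; slope of fluorescence scaled to its starting value between 10 and 20 s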). The note with it: HEK293 parental, thallium flux FluoZin-2 fluorescence slope; at 10 µM. An outline of the steps: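 Test system: parental HEK cells / Reagent: thallium sulfate stimulus, 12 mM in buffer, pH 7.3 / Compound: single 10 µM final compound dose, 0.1% DMSO / Timing: overnight cell culture at 37 °C, 48 min dye loading, compound before thallium / Detection: FluoZin-2 fluorescence kinetics / Read-out: rate of F/F0 rise, 10–20 s after thallium addition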

Solute carrier family 12 member 5 (Homo sapiens), sequence (Q9H2X9 whole entry, looked up): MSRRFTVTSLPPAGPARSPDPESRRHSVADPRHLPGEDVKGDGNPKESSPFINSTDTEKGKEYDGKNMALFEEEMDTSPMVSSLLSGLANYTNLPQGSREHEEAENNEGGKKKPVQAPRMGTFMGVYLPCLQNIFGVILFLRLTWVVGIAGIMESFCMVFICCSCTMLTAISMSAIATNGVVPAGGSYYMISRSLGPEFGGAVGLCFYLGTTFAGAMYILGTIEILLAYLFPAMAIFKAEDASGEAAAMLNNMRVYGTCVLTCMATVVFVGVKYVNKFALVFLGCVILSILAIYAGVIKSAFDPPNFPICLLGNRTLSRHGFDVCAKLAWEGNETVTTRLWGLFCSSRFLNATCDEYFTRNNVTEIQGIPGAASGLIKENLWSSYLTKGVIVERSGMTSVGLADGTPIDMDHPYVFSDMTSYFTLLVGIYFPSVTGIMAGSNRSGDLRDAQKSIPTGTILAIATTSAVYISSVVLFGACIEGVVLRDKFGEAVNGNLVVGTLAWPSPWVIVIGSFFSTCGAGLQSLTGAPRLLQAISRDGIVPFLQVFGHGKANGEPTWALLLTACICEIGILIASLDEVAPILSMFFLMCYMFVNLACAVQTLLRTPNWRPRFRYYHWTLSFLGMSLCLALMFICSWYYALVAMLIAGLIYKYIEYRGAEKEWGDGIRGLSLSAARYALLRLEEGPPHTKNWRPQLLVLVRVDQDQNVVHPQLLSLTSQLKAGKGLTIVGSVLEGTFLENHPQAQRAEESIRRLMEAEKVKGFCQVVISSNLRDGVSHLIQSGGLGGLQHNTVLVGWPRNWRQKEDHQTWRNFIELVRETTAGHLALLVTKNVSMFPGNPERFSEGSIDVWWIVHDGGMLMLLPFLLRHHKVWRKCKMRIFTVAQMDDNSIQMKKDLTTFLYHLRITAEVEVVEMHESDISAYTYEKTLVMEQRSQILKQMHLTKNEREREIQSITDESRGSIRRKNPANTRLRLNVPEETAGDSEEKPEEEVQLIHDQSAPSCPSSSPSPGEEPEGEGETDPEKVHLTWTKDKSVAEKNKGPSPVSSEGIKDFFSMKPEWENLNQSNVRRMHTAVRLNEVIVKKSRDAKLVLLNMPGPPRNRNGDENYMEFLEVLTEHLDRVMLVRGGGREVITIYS

Turning to `Cc1ccc(/C=N/NC(=S)NC2CCCCC2)o1`, in experiment [1], the normalised thallium flux (F/F0 slope) is 0.0109. Besides, the values for the normalized thallium flux (in the experiment “PubChem AID 1714”; in experiment [2]) were 0.0268 (active) and 0.0327, respectively. In addition, the thallium flux rate (normalised fluorescence) in experiment [3] was 0.0111 (active). For the same compound, in experiment [4], the raw Tl+ flux slope (below DMSO = inhibition, above = activation) was 0.0502 (active).

`Cc1ccc(/C=N/NC(=S)Nc2cccc(S(=O)(=O)N(C)C)c2)o1`: the normalised thallium flux (F/F0 slope) in experiment [1] was 0.00805. In addition, the normalized thallium flux in the experiment “PubChem AID 1714” was 0.0101 (active); in experiment [2] it was 0.028. Besides, the thallium flux rate (normalised fluorescence) in experiment [3] is 0.0106 (active).

Consider `N=c1oc2ccccc2cc1C(=O)N/N=C/c1ccccc1`, for which, in experiment [1], the normalised thallium flux (F/F0 slope) was 0.00592 (active). Moreover, the normalized thallium flux in “PubChem AID 1714” is 0.00648; in experiment [2] it was 0.0291. For the same compound, the thallium flux rate (normalised fluorescence) in experiment [3] is 0.00736. Moreover, the raw Tl+ flux slope (below DMSO = inhibition, above = activation) in experiment [4] is 0.0198 (active).

Turning to `O=C(CSc1nnc(-c2cccs2)n1Cc1ccccc1)N1CCc2ccccc2C1`, the normalised thallium flux (F/F0 slope) in experiment [1] is 0.00645. For the same compound, the normalized thallium flux in the experiment “PubChem AID 1714” is 0.00334 (active); in experiment [2], 0.0237 (active). Also, in experiment [3], the thallium flux rate (normalised fluorescence) was 0.00608 (active). The raw Tl+ flux slope (below DMSO = inhibition, above = activation) in experiment [4] is 0.0136 (active). For the same compound, in experiment [5], the thallium flux slope is 0.00891 (active).

As for `COc1ccc(NC(=O)COC(=O)c2ccc(NS(=O)(=O)/C=C/c3ccccc3)cc2)cc1`, the normalised thallium flux (F/F0 slope) in experiment [1] was 0.00992. In addition, the normalized thallium flux in the experiment “PubChem AID 1714” was 0.00679; in experiment [2], 0.0304. Besides, the thallium flux rate (normalised fluorescence) in experiment [3] was 0.00722. The raw Tl+ flux slope (below DMSO = inhibition, above = activation) in experiment [4] was 0.0244.

`CCOC(=O)c1c(C)[nH]c(C)c1C(=O)CSc1nc(N)cc(N)n1`: in experiment [1], the normalised thallium flux (F/F0 slope) was 0.00797. The normalized thallium flux in “PubChem AID 1714” was 0.00434; in experiment [2], 0.0294. In experiment [3], the thallium flux rate (normalised fluorescence) is 0.00758. The raw Tl+ flux slope (below DMSO = inhibition, above = activation) in experiment [4] was 0.0193. Besides, the thallium flux slope in experiment [5] was 0.0105.

For the compound `Cc1ccccc1N/N=C/c1ccc(N2CCOCC2)cc1`, the normalised thallium flux (F/F0 slope) in experiment [1] is 0.0119 (active). Further, the values for the normalized thallium flux (in “PubChem AID 1714”; in experiment [2]) were 0.00874 (active) and 0.0362, respectively. The thallium flux rate (normalised fluorescence) in experiment [3] is 0.00826. Further, the raw Tl+ flux slope (below DMSO = inhibition, above = activation) in experiment [4] is 0.0234.

With `CCOc1ccccc1C1CC(c2ccc(Cl)cc2)Nc2nc(N)nn21` (centres undefined), in experiment [1], the normalised thallium flux (F/F0 slope) is 0.0061. In addition, the normalized thallium flux in the experiment “PubChem AID 1714” is 0.00475; in experiment [2], 0.0277. The thallium flux rate (normalised fluorescence) in experiment [3] is 0.00745. Besides, the raw Tl+ flux slope (below DMSO = inhibition, above = activation) in experiment [4] was 0.0177. Moreover, in experiment [5], the thallium flux slope is 0.00975.

Regarding `O=C(CNC(=O)c1ccco1)OCC(=O)c1ccccc1`, in experiment [1], the normalised thallium flux (F/F0 slope) is 0.00594. Further, the normalized thallium flux in the experiment “PubChem AID 1714” was 0.00472; in experiment [2], 0.0319. Besides, the thallium flux rate (normalised fluorescence) in experiment [3] is 0.00754. In addition, in experiment [4], the raw Tl+ flux slope (below DMSO = inhibition, above = activation) is 0.0197. The thallium flux slope in experiment [5] is 0.01.

In the case of `CCc1cc(-c2n[nH]c(=S)n2CC(C)C)cs1`, in experiment [1], the normalised thallium flux (F/F0 slope) was 0.0137 (active). The normalized thallium flux in the experiment “PubChem AID 1714” was 0.0351 (active); in experiment [2], 0.0359. Moreover, in experiment [3], the thallium flux rate (normalised fluorescence) is 0.0146 (active). The raw Tl+ flux slope (below DMSO = inhibition, above = activation) in experiment [4] was 0.0381 (active). In experiment [5], the thallium flux slope was 0.0129 (active).

Turning to `Cc1ccc(Nc2nnc(SCC(=O)c3cc4ccccc4o3)s2)cc1C`, the normalised thallium flux (F/F0 slope) in experiment [1] is 0.00887. In addition, the values for the normalized thallium flux (in “PubChem AID 1714”; in experiment [2]) were 0.00668 and 0.0195 (active), respectively. Besides, the thallium flux rate (normalised fluorescence) in experiment [3] was 0.00694. The raw Tl+ flux slope (below DMSO = inhibition, above = activation) in experiment [4] is 0.00819 (active). Moreover, in experiment [5], the thallium flux slope was 0.00899.

With `Cc1ccccc1-c1n[nH]c(=S)n1/N=C/c1ccc(-c2ccccc2Br)o1`, the normalised thallium flux (F/F0 slope) in experiment [1] is 0.0093. Besides, the normalized thallium flux in “PubChem AID 1714” is 0.016 (active); in experiment [2], 0.0304. Moreover, the thallium flux rate (normalised fluorescence) in experiment [3] was 0.00991 (active).

Turning to `COc1ccc(C(=O)NN(C)c2nc(-c3ccccc3)cc(C)c2S(C)(=O)=O)cc1`, the normalised thallium flux (F/F0 slope) in experiment [1] was 0.0121 (active). Besides, the results for the normalized thallium flux (in “PubChem AID 1714”; in experiment [2]) were 0.0071 and 0.0316, respectively. The thallium flux rate (normalised fluorescence) in experiment [3] was 0.00831. In addition, the raw Tl+ flux slope (below DMSO = inhibition, above = activation) in experiment [4] was 0.0204. Also, the thallium flux slope in experiment [5] was 0.0107.

Take `NC(=O)NC(=O)CSc1nc2cc([N+](=O)[O-])ccc2n1-c1cccc(C(F)(F)F)c1`: the normalised thallium flux (F/F0 slope) in experiment [1] is 0.00549. In addition, the normalized thallium flux in “PubChem AID 1714” was 0.0122 (active); in experiment [2], 0.0326. The thallium flux rate (normalised fluorescence) in experiment [3] is 0.0113 (active).

`COc1ccc(NC(=O)N2CCC(Cc3ccccc3)CC2)cc1`: the normalised thallium flux (F/F0 slope) in experiment [1] is 0.00655. In addition, the normalized thallium flux was 0.00529 in “PubChem AID 1714” and 0.0303 in experiment [2]. Further, in experiment [3], the thallium flux rate (normalised fluorescence) was 0.00728. For the same compound, in experiment [4], the raw Tl+ flux slope (below DMSO = inhibition, above = activation) was 0.0137 (active).

In the case of `CCn1c(SCc2ccccc2)nc2c(c1=O)SCC2`, the normalised thallium flux (F/F0 slope) in experiment [1] was 0.00954. Moreover, the normalized thallium flux in the experiment “PubChem AID 1714” was 0.00493; in experiment [2], 0.0352. Besides, the thallium flux rate (normalised fluorescence) in experiment [3] is 0.00537 (active). In experiment [4], the raw Tl+ flux slope (below DMSO = inhibition, above = activation) was 0.0198. Besides, the thallium flux slope in experiment [5] was 0.00988.

For `CCc1ccc2nc3sc(C(=O)Nc4nnc(CC)s4)c(N)c3cc2c1`, in experiment [1], the normalised thallium flux (F/F0 slope) is 0.00632. Moreover, the figures for the normalized thallium flux (in the experiment “PubChem AID 1714”; in experiment [2]) were 0.000813 (active) and 0.0241 (active), respectively. Besides, the thallium flux rate (normalised fluorescence) in experiment [3] is 0.00534 (active). The raw Tl+ flux slope (below DMSO = inhibition, above = activation) in experiment [4] is 0.0132 (active).

Consider `Cc1ccc(N2C(=O)C(Cc3ccccc3)NC2=S)cc1` (centres undefined), for which the normalised thallium flux (F/F0 slope) in experiment [1] was 0.00991. Further, the normalized thallium flux is 0.0247 (active) in “PubChem AID 1714” and 0.032 in experiment [2]. In addition, in experiment [3], the thallium flux rate (normalised fluorescence) is 0.0128 (active). Moreover, the raw Tl+ flux slope (below DMSO = inhibition, above = activation) in experiment [4] was 0.0236.

For `CCCOC(=O)CC1C(=O)NCCN1Cc1ccc(F)cc1` (centres undefined), the normalised thallium flux (F/F0 slope) in experiment [1] is 0.00813. The figures for the normalized thallium flux (in “PubChem AID 1714”; in experiment [2]) were 0.00582 and 0.0278, respectively. For the same compound, the thallium flux rate (normalised fluorescence) in experiment [3] is 0.0066. Also, the raw Tl+ flux slope (below DMSO = inhibition, above = activation) in experiment [4] was 0.019. The thallium flux slope in experiment [5] is 0.00872.

Turning to `CN(C)S(=O)(=O)c1cccc(NC(=S)N/N=C/C(=O)c2ccccc2)c1`, in experiment [1], the normalised thallium flux (F/F0 slope) was 0.014 (active). Moreover, the figures for the normalized thallium flux (in the experiment “PubChem AID 1714”; in experiment [2]) were 0.0308 (active) and 0.0323, respectively. The thallium flux rate (normalised fluorescence) in experiment [3] is 0.0158 (active). In addition, the raw Tl+ flux slope (below DMSO = inhibition, above = activation) in experiment [4] is 0.0279. Moreover, the thallium flux slope in experiment [5] was 0.0129 (active).

Regarding `Cc1onc(-c2ccccc2)c1C(=O)NNC(=S)NC(=O)c1ccc(F)cc1`, the normalised thallium flux (F/F0 slope) in experiment [1] is 0.00605. Moreover, the figures for the normalized thallium flux (in the experiment “PubChem AID 1714”; in experiment [2]) were 0.0254 (active) and 0.0354, respectively. Moreover, the thallium flux rate (normalised fluorescence) in experiment [3] is 0.018 (active). Besides, the raw Tl+ flux slope (below DMSO = inhibition, above = activation) in experiment [4] is 0.0299 (active). The thallium flux slope in experiment [5] was 0.0217 (active).

In the case of `O=c1[nH]c2ccccc2s1`, the normalised thallium flux (F/F0 slope) in experiment [1] was 0.00622. Besides, the normalized thallium flux was 0.00492 in the experiment “PubChem AID 1714” and 0.0299 in experiment [2]. Also, the thallium flux rate (normalised fluorescence) in experiment [3] is 0.00725. The raw Tl+ flux slope (below DMSO = inhibition, above = activation) in experiment [4] was 0.0175. Moreover, the thallium flux slope in experiment [5] was 0.00982.
